Reference: paper PMC6988732 (The Biochemical journal, 2013)
Positions count from the first letter of the chain named. Several values for one entry are separate records, joined by “and”; a condition that tells them apart may be missing. Equal values may be shown once. Read-outs that look alike come from different tables or passages of the source.

How the values were obtained:
PKCδC1B W252K = conditions: cited from earlier work
PKCθC1B Y239A = molecular target: T1, PKCθC1B Y239A (Mus musculus, UniProt Q02111, Y239A); assay: [3H]PDBu binding assay
T1 sequence (Q02111 232-281 Y239A): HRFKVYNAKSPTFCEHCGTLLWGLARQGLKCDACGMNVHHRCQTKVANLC
Summary of the method: (§1)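 GST-cleaved mouse PKCθ C1B (residues 232–281), E. coli-expressed, affinity/gel-filtration purified. PEG-precipitation [3H]PDBu binding; Kd from saturable plus linear non-specific fit. Ki: [3H]PDBu at 2–5-fold each construct's Kd, DOG or SAG 1–100000 nM, dried from chloroform with phospholipid, sonicated. PS dependence: total phospholipid 100 μg/ml, PS 0–100%, remainder PC, relative to 100% PS. Means ± S.E.M., three independent experiments.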

PKCδC1B = conditions: cited from earlier work
PKCδC1B Y238G = conditions: PKCδC1B mutant homologous to Y239A; ref Supplementary Table S1; cited from earlier work
PKCθC1B W253G = molecular target: T2, PKCθC1B W253G (Mus musculus, UniProt Q02111, W253G); assay: [3H]PDBu binding assay
T2 sequence (Q02111 232-281 W253G): T1 sequence (Q02111 232-281 Y239A) with A8Y, W22G

PKCθC1B T243A = molecular target: T3, PKCθC1B T243A (Mus musculus, UniProt Q02111, T243A); assay: [3H]PDBu binding assay
T3 sequence (Q02111 232-281 T243A): T1 sequence (Q02111 232-281 Y239A) with A8Y, T12A
Summary of the method: as §1

PKCδC1B L250K = conditions: cited from earlier work
PKCδC1B L250D = conditions: in the presence or absence of PS; cited from earlier work
PKCδC1B W252G = conditions: PKCδC1B mutant homologous to W253G; ref Supplementary Table S1; cited from earlier work
PKCδC1B L255K = conditions: cited from earlier work
PKCθC1B Q258G = molecular target: T4, PKCθC1B Q258G (Mus musculus, UniProt Q02111, Q258G); assay: [3H]PDBu binding assay
T4 sequence (Q02111 232-281 Q258G): T1 sequence (Q02111 232-281 Y239A) with A8Y, Q27G
Summary of the method: as §1

PKCθC1B wild-type = molecular target: T5, PKCθC1B wild-type (Mus musculus, UniProt Q02111); assay: [3H]PDBu binding assay
T5 sequence (Q02111 232-281): T1 sequence (Q02111 232-281 Y239A) with A8Y
Summary of the method: as §1

PKCδC1B L255D = conditions: in the presence or absence of PS; cited from earlier work
PKCδC1B L250R = conditions: cited from earlier work
PKCδC1B L254G = conditions: PKCδC1B mutant homologous to L255G; ref Supplementary Table S1; cited from earlier work
PKCθC1B L255G = molecular target: T6, PKCθC1B L255G (Mus musculus, UniProt Q02111, L255G); assay: [3H]PDBu binding assay
T6 sequence (Q02111 232-281 L255G): T1 sequence (Q02111 232-281 Y239A) with A8Y, L24G
Summary of the method: as §1

## CCCC(=O)O[C@@H]1[C@@H](C)[C@@]2(O)[C@@H](C=C(CO)C[C@]3(O)C(=O)C(C)=C[C@@H]23)[C@@H]2C(C)(C)[C@]12OC(=O)CCC [PDBu, phorbol 12,13-dibutyrate]
PKCδC1B W252K; 50% PS
  activity at 50% PS as percent of the maximum activity: approximately 55%
PKCδC1B W252K; in the absence of the PS
  binding affinity compared with the wild-type: remained almost the same
PKCδC1B W252K; in the presence of PS
  effect on PDBu binding compared with the wild-type: 3 fold
PKCθC1B Y239A; PS/PC mixture, total phospholipid 100 μg/ml, Y239A
  PDBu binding at 50% PS relative to the level at 100% PS: 130.7%
PKCθC1B Y239A; PS/PC mixtures, Y239A, decrease at 100% PS
  PS percentage giving maximal [3H]PDBu binding: 50–75%
PKCθC1B Y239A; Y239A vs wild-type PKCθC1B (Kd for PDBu, Ki for DOG/SAG)
  reduction in binding affinity compared with the wild-type: 8.51 fold and 9 fold
PKCθC1B Y239A; read-out: PDBu Kd, PKCθ C1B Y239A, mean ± S.E.M.
  Kd: 3.32 ± 0.34 nM
PKCδC1B
  activity at 50% PS: approximately 100%
PKCδC1B Y238G
  reduction in the binding affinity compared with the wild-type: 60 fold
PKCθC1B W253G; PS/PC mixture, total phospholipid 100 μg/ml, W253G
  PDBu binding at 50% PS relative to the level at 100% PS: 59.3%
PKCθC1B W253G; W253G vs wild-type PKCθC1B (Kd for PDBu, Ki for DOG/SAG)
  reduction in binding affinity compared with the wild-type: 7.56 fold and 8 fold
PKCθC1B W253G; read-out: PDBu Kd, PKCθ C1B W253G, mean ± S.E.M.
  Kd: 2.95 ± 0.19 nM
PKCθC1B T243A; PS/PC mixture, total phospholipid 100 μg/ml, T243A
  PDBu binding at 50% PS relative to the level at 100% PS: 98.2%
PKCθC1B T243A; T243A vs wild-type PKCθC1B (Kd for PDBu, Ki for DOG/SAG)
  reduction in binding affinity compared with the wild-type: 1.64 fold
PKCθC1B T243A; read-out: PDBu Kd, PKCθ C1B T243A, mean ± S.E.M.
  Kd: 0.64 ± 0.06 nM
PKCδC1B L250K; in the absence of the PS
  binding affinity compared with the wild-type: remained almost the same
PKCδC1B L250K; in the presence of PS
  effect on PDBu binding compared with the wild-type: 3 fold
PKCδC1B L250D
  effect of mutation on strong binding of PDBu: completely abolished
PKCδC1B W252G
  reduction in affinity for PDBu compared with the wild-type: 31 fold
PKCδC1B L255K; in the absence of lipid
  reduction in PDBu binding: 2.9 fold
PKCδC1B L255K; in the presence of lipid
  reduction in PDBu binding: 250 fold
PKCθC1B Q258G; PS/PC mixture, total phospholipid 100 μg/ml, Q258G
  PDBu binding at 50% PS relative to the level at 100% PS: 85.7%
PKCθC1B Q258G; Q258G vs wild-type PKCθC1B (Kd for PDBu, Ki for DOG/SAG)
  reduction in binding affinity compared with the wild-type: 1720 fold
PKCθC1B Q258G; read-out: PDBu Kd, PKCθ C1B Q258G, mean ± S.E.M.
  Kd: 670 ± 150 nM
PKCθC1B wild-type; 5% PS in PS/PC, relative to binding at 100% PS
  [3H]PDBu binding at 5% PS: Approximately 30%
PKCθC1B wild-type; 100% PC (0% PS)
  [3H]PDBu binding in 100% PC: essentially no binding
PKCθC1B wild-type; PS/PC mixture, total phospholipid 100 μg/ml, PKCθC1B
  PDBu binding at 50% PS relative to the level at 100% PS: 90.5%
PKCθC1B wild-type; read-out: PDBu Kd, PKCθ C1B WT, mean ± S.E.M. of triplicate independent experiments
  Kd: 0.39 ± 0.2 nM
PKCδC1B L255D
  effect of mutation on strong binding of PDBu: completely abolished
PKCδC1B L250R; in the absence of lipid
  reduction in PDBu binding: 6.6 fold
PKCδC1B L250R; in the presence of lipid
  reduction in PDBu binding: 340 fold
PKCδC1B L254G
  reduction in affinity for PDBu compared with the wild-type: > 1000 fold
PKCθC1B L255G; L255G vs wild-type PKCθC1B (Kd for PDBu, Ki for DOG/SAG)
  reduction in binding affinity compared with the wild-type: 11.4 fold and 11 fold
PKCθC1B L255G; PS/PC mixture, total phospholipid 100 μg/ml, L255G
  PDBu binding at 50% PS relative to the level at 100% PS: 92.8%
PKCθC1B L255G; PS/PC mixtures, L255G, decrease at 100% PS
  PS percentage giving maximal [3H]PDBu binding: 50–75%
PKCθC1B L255G; read-out: PDBu Kd, PKCθ C1B L255G, mean ± S.E.M.
  Kd: 4.44 ± 0.56 nM
